The list is not random: actives were taken first. Their share in the collection is about 2.2%.
Neddylation inh – inhibitors of human cullin neddylation | calls only at 25 µM | TR-FRET cullin neddylation, biochemical | 360,000 tested, 0.58% active | P61081+Q13564 | AID 651699; in the data active means inhibition above about 36%
MT1-MMP act inh – blocks activation of human MT1-MMP; P50281; 360,000 tested, 0.061% active; GFP/RFP ratio change, % at 20 µM; HT1080 RFP-PRO-GFP cells, GFP/RFP ratio fluorescence, overnight; percent of plate control window, DMSO zero;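 active means GFP/RFP ratio change of at least 30% with cell ATP level not reduced by more than half and red fluorescence within 50% of control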
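Test system: HT1080 cells expressing an RFP-PRO-GFP fluorescent reporter construct / Compound dosing: single-point 20 µM compound, 1% DMSO / Schedule: cells overnight before dosing, compound overnight, 37 °C, 5% CO2 / Evaluation: GFP/RFP fluorescence ratio / Control set: DMSO and RFP-L50D-GFP cell wells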
KLK7 zymogen act – activates the human kallikrein-7 zymogen; P49862; purified proKLK7, EDANS-DABCYL substrate fluorescence; 100% is mature enzyme control, 0% vehicle; activation, % at 7 µM; 370,000 tested, 0.9% active;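 active means activation above the mean of all tested compounds plus 3 SD, computed per campaign excluding outliers beyond control limits, cut at about 13% in these data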
Target sequence (P49862 whole entry, looked up): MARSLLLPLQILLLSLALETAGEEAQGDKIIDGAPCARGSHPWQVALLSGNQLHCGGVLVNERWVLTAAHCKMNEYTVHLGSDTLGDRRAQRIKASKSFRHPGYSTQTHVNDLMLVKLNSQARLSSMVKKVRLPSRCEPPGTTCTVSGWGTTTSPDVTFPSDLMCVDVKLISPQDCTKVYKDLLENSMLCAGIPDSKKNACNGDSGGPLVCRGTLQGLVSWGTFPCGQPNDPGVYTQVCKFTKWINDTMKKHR
Tn7 DDE FP – inhibitors of Tn7 peptide binding to human fibrin DD(E); AID 720508; 370,000 tested, 0.13% active; FP displacement of FITC-Tn7 peptide from fibrin DD(E); 0% = median of compound wells per plate; inhibition, % at 8.3 µM;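 active means inhibition above the mean of compounds falling within the control limits plus 3 SD of them, cut at about 14% in these data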;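 further: 0% = plate median of compound wells and 100% = 10 µM Aha-Tn7 peptide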
Target sequence (P02675 whole entry, looked up): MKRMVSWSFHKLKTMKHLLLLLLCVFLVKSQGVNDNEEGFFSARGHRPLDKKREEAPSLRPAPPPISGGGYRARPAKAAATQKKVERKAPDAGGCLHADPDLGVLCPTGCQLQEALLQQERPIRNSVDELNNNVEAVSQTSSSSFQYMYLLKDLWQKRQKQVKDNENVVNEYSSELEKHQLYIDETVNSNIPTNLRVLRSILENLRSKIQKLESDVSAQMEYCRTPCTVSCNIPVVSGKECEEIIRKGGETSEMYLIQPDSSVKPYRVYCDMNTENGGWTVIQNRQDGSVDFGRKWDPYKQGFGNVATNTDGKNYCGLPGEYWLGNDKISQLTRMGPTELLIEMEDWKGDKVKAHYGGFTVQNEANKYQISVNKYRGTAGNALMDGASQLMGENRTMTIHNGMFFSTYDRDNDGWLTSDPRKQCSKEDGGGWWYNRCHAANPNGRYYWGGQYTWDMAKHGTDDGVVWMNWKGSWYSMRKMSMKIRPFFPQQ
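Test system – human fibrin DD(E) · Times – 10 min preincubation, 3 h with tracer, room temperature · Detection – fluorescence polarization of the labelled Tn7 tracer · Measure – percent inhibition normalized to high-control wells · Benchmarks – high control wells with 10 µM unlabelled Aha-Tn7 peptide (full inhibition) · Repeats – singlicate testing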
DDE Tn6 FP inh – DD(E)-Tn6 binding inhibition, primary FP screen; Fibrin DD(E) TRITC-Tn6 fluorescence polarization displacement; P02675; inhibition, % at 8.3 µM; 370,000 tested, 0.21% active; AID 720509;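 active means inhibition above a per-campaign cutoff: mean of compounds within control limits plus 3 SD, cut at about 15% in these data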;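 further: 0% = median of all compound wells on the plate and 100% = blocking peptide control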
SKN-1 inh – inhibitors of C. elegans SKN-1 | C. elegans VP596 Pgst-4::GFP/RFP ratio, acrylamide-induced, 24 h | inhibition, % at 21.8 µM | 360,000 tested, 0.49% active | AID 624304;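 active means interference check ratio from 0.5 to 1.5 plus GFP to RFP signal ratio inhibition reaching or exceeding a fixed threshold, cut at about 30% in these data, passing the limit was not always enough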
KLK7 act conf – proKLK7 activation, confirmation; shares compounds with KLK7 zymogen act; purified proKLK7, EDANS-DABCYL substrate fluorescence; scaled: vehicle 0, mature enzyme 100; activation, % at 7 µM; 3,200 tested, 68% active; AID 686949;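 active means activation, as change over the incubation, above the mean of all tested compounds plus 3 SD, cut at about 13% in these data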
EDANS-DABCYL int – counter-screen for kallikrein-7 activators: EDANS-DABCYL optical interference; shares compounds with KLK7 zymogen act; 3,200 tested, 80% active; AID 686952; activation, % at 7 µM; EDANS-DABCYL substrate fluorescence interference, no enzyme, 4 h; solvent 0%, active enzyme control 100%;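 active means activation above the all-compound mean plus 3 SD, ignoring values outside control-based bounds, cut at about 4.8% in these data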;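 further: value is the 4 h activation minus the activation read at time zero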
EDANS interf – optically interferes with EDANS-DABCYL fluorescence, kallikrein-7 activator counter-screen; EC50, µM; 250 tested, 20% active; shares compounds with KLK7 zymogen act; EDANS-DABCYL peptide fluorescence interference, no enzyme;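 active means compounds that raise the fluorescence signal in this interference counterscreen, with EC50 at or below 10 µM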;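 further: intact quenched peptide substrate alone read at 355 nm excitation and 520 nm emission; signal is fluorescence gain from T0 to T4 after four hours at room temperature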
* hit, by the source's call; i = inactive; . = no result given.

SMILES	Neddylation inh	MT1-MMP act inh	KLK7 zymogen act	Tn7 DDE FP	DDE Tn6 FP inh	SKN-1 inh	KLK7 act conf	EDANS-DABCYL int	others
CCC(=NNc1ccc([N+](=O)[O-])cc1[N+](=O)[O-])c1ccccc1	i	18.6	-0.7	2.3	1.3	2.1	.	.
O=C1NC(C2CC3C=CC2C3)Nc2ccccc21 (stereo not drawn)	.	7.0	23.5*	-5.0	9.6	-8.7	25.1*	21.1*	EDANS interf=>69.4
O=C(O)CCNS(=O)(=O)c1ccc2ccccc2c1	i	7.6	-0.5	-6.1	-0.7	5.8	.	.
CC(=O)NC(Cc1ccccc1)C(=O)NC1CCN(C(=O)c2cnccn2)CC1 (stereo not drawn)	i	-3.1	0.5	8.7	6.7	3.6	.	.
COc1cc2[nH]c3c(=O)n(CCN(C(C)C)C(C)C)cnc3c2cc1OC	.	22.7	6.2	1.8	-1.6	14.9	.	.
COc1ccc2cc3cc(C(=O)NC(C)C)oc3nc2c1	.	7.1	34.5*	-7.6	-2.2	20.1	78.1*	83.0*
COc1ccc(/C=N/N2CCN(c3ccccc3OC)CC2)cc1OC	i	11.2	0.3	-4.0	-4.0	-2.2	.	.
COc1ccc(C(C(=O)NC2CCCC2)N(Cc2ccc(F)cc2)C(=O)c2ccn[nH]2)cc1OC (stereo not drawn)	i	-1.0	-0.4	3.9	9.3	10.5	.	.
CCOC(=O)NC(=O)CSc1nc(C)cc(C)c1C#N	i	0.8	98.9*	0.0	2.3	-19.6	90.9*	98.6*
CCc1cc2c(=O)c(Oc3ccccc3F)c(C)oc2c(CN(C)C)c1O	.	-0.1	63.4*	-3.8	-3.6	-10.3	72.1*	74.3*
CCn1cc(-c2ccnc3cc(C(=O)O)nn23)c(C)n1	.	3.3	27.4*	0.1	4.4	-6.3	73.0*	75.2*
C[C@H](O)[C@@H]1C(=O)N2CCc3c([nH]c4ccccc34)[C@@H]2C[C@@H]1N(C)C(=O)Nc1ccc(Br)cc1	.	.	37.3*	1.4	3.1	.	2.1	3.8
N#Cc1c(-c2cccnc2)c2c([nH]c1=O)-c1ccccc1OC2	.	1.8	72.5*	7.4	-4.7	9.6	66.0*	70.8*
O=C(Nc1c(-c2ccccc2)nc2ncccn12)c1ccc(F)cc1	.	.	14.4*	-2.0	-7.0	.	12.3	10.6*
O=C(ONC(=O)C1C2C=CC(C2)C1C(=O)NOC(=O)c1ccccc1)c1ccccc1 (stereo not drawn)	i	5.1	45.0*	-3.3	-1.2	-3.5	0.5	-1.5
CCOc1ccc(NC(=O)c2ccc(NC(=O)c3cn4c5c(c(N6CCN(C)CC6)c(F)cc5c3=O)OCC4C)cc2)cc1 (stereo not drawn)	i	2.7	42.5*	-3.4	0.9	-3.7	10.1	8.4*
N#CCCCCN1c2cccc3cccc(c23)S1(=O)=O	.	2.0	11.1	-4.0	1.1	17.7	.	.
COc1cc2c(cc1OC)C(C)=NCC2	.	0.3	115.3*	5.4	18.6*	12.1	61.8*	77.0*
Cc1ccc(NC(=O)Cn2nc(C(=O)O)c3ccccc3c2=O)cc1S(=O)(=O)N1CCCCC1	i	8.7	0.0	-1.5	-3.8	10.9	.	.
O=C1NC(c2cccc3ccccc23)Nc2ccccc21 (stereo not drawn)	.	17.1	3.4	5.4	0.6	0.4	.	.
CCc1ccc(NC(=O)NCc2cccnc2)cc1	i	0.5	0.0	1.6	-0.5	3.0	.	.
Cc1cccn2c(=O)c3cc(C(=O)NCc4ccco4)c(=N)n(C4CCCC4)c3nc12	.	-0.4	-115.3	-0.9	-4.1	3.1	.	.
CC(=O)Nc1ccc(S(=O)(=O)NCCc2cn3nc(C)c(C)nc3n2)cc1	.	-0.3	16.4*	3.3	-4.5	-3.3	61.8*	55.2*
Cc1ccccc1C(=O)N1CCC(C(=O)NCc2ccc(Cl)cc2)CC1	i	1.6	0.9	3.9	-3.3	-5.2	.	.
COc1cc(Cn2c3ccc(NC(=O)CCc4cccnc4)cc3c(=O)n2C)ccc1F	.	-4.5	16.4*	4.6	-5.3	-2.8	7.2	7.6*
SMILES	Neddylation inh	MT1-MMP act inh	KLK7 zymogen act	Tn7 DDE FP	DDE Tn6 FP inh	SKN-1 inh	KLK7 act conf	EDANS-DABCYL int	others
Cc1cccn2c(=O)c3cc(C(=O)NCC4CCCO4)c(=N)n(CC4CCCO4)c3nc12 (stereo not drawn)	i	3.5	145.1*	3.0	-4.7	2.7	32.9*	42.1*
Cc1coc2c(C)c3oc(=O)c(CCC(=O)NCCCN4CCCC4=O)c(C)c3cc12	.	0.7	5.2	6.2	5.0	0.6	.	.
CCN(CC)Cc1c(O)ccc2c(=O)c(-c3ccc(Cl)cc3)coc12	.	2.2	29.0*	3.7	7.6	-6.1	33.5*	30.9*
CCOC(=O)CCCNC(=O)COC(=O)c1cc2ccccc2cc1O	i	-2.7	25.0*	1.4	1.8	-12.7	18.8*	19.2*
COc1ccc2c(OC)c3ccoc3nc2c1OC	.	-1.0	26.8*	-4.5	-2.9	0.2	31.2*	62.0*
CC(=O)Nc1nc2ccccc2n1CCOc1ccccc1	i	9.6	0.2	5.2	-0.7	-7.8	.	.
CC(=O)c1c[nH]c(C(=O)NCC2CCCO2)c1 (stereo not drawn)	i	2.0	40.1*	-5.1	-1.3	0.6	0.2	0.1
CCCCN(C)CCNC(=O)c1cc2cc3ccc(OC)cc3nc2o1	.	4.6	100.3*	-1.6	4.8	13.1	53.6*	76.7*
COc1c2ccoc2c(OC[C@@H](O)C(C)(C)O)c2oc(=O)ccc12	i	2.8	-0.3	2.1	2.5	9.9	.	.
Cn1c(=O)c2cc(NC(=O)OCCF)ccc2n1Cc1cccc(C(F)(F)F)c1	.	-4.4	13.3*	5.1	1.1	31.5	9.0	5.7*
Cc1cc(Cl)c(S(=O)(=O)NC2CCCC2)cc1OCC(=O)NC1CCCCC1	i	-12.2	-0.3	4.5	-11.4	-8.6	.	.
COc1cc2c(cc1OC)CN(CC(=O)Nc1ccc(C#N)cc1)CC2	.	-1.3	16.7*	-3.7	-1.6	-7.0	2.7	-0.3
O=c1cc(-c2ccccc2)oc2ccccc12	i	0.0	0.1	-9.3	-5.6	2.8	.	.
Cc1cccnc1NC(=O)c1ccc([N+](=O)[O-])o1	i	14.6	17.4*	5.4	11.2	4.2	19.1*	20.8*

Source: PubChem BioAssay
